Experiments:
Homo sapiens = species on record: Homo sapiens; experiment: Protein binding in human plasma; details: read-out: PPB (converted)
[1] = Plasma clearance in rat at 3 mg/kg, po or 3 mg/kg, iv; format: ADME, organism-based
Method in brief: (§1)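 In vivo PK: iv dosing in DMSO/PEG400/H₂O mixtures, oral dosing as methylcellulose suspension. Half-life was taken after iv dosing; AUC and Cmax after po dosing.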

[2] = Metabolic stability in rhesus monkey liver microsomes in presence of UDPGA; format: ADME, Macaca mulatta, Microsome
Method in brief: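 Single-point measurement: compound 2 µM, microsomes 0.3 mg/mL, with UDPGA; degradation quantified by LC/MS/MS after 1 h of incubation.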

Liver microsomes = experiment: Metabolic stability in rat liver microsomes in presence of UDPGA; format: ADME, Microsome
Cytochrome P450 2C9 = Cytochrome P450 2C9 (Homo sapiens, UniProt P11712); experiment: Inhibition of CYP2C9; format: ADME
Chain of Cytochrome P450 2C9 (P11712 whole entry): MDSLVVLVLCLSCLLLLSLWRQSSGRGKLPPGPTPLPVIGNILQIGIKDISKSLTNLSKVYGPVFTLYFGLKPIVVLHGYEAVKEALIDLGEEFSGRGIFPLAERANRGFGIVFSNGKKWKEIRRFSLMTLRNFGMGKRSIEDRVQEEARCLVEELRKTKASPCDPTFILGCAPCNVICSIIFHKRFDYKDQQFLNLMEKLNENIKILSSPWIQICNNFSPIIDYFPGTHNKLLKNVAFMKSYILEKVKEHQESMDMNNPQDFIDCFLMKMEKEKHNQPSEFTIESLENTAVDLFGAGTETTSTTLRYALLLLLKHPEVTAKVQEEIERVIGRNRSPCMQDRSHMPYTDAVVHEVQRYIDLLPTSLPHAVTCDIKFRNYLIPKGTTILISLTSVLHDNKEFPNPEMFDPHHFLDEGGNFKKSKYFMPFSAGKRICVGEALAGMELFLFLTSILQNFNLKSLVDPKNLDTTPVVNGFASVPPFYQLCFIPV

[3] = Protein binding in rhesus monkey plasma; format: ADME, cell-free, Macaca mulatta; details: read-out: PPB (converted)
Method in brief: (§2)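 Plasma protein binding was measured by ultrafiltration after a 1 h incubation of compound in plasma at 37 °C.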

[4] = Oral bioavailability in rat at 3 mg/kg; format: ADME, organism-based; details: in vivo
Method in brief: as §1

[5] = biological target: T1, DNA polymerase alpha catalytic subunit (Homo sapiens, UniProt P09884); experiment: Inhibition of human DNA polymerase alpha
T1 sequence (P09884 whole entry): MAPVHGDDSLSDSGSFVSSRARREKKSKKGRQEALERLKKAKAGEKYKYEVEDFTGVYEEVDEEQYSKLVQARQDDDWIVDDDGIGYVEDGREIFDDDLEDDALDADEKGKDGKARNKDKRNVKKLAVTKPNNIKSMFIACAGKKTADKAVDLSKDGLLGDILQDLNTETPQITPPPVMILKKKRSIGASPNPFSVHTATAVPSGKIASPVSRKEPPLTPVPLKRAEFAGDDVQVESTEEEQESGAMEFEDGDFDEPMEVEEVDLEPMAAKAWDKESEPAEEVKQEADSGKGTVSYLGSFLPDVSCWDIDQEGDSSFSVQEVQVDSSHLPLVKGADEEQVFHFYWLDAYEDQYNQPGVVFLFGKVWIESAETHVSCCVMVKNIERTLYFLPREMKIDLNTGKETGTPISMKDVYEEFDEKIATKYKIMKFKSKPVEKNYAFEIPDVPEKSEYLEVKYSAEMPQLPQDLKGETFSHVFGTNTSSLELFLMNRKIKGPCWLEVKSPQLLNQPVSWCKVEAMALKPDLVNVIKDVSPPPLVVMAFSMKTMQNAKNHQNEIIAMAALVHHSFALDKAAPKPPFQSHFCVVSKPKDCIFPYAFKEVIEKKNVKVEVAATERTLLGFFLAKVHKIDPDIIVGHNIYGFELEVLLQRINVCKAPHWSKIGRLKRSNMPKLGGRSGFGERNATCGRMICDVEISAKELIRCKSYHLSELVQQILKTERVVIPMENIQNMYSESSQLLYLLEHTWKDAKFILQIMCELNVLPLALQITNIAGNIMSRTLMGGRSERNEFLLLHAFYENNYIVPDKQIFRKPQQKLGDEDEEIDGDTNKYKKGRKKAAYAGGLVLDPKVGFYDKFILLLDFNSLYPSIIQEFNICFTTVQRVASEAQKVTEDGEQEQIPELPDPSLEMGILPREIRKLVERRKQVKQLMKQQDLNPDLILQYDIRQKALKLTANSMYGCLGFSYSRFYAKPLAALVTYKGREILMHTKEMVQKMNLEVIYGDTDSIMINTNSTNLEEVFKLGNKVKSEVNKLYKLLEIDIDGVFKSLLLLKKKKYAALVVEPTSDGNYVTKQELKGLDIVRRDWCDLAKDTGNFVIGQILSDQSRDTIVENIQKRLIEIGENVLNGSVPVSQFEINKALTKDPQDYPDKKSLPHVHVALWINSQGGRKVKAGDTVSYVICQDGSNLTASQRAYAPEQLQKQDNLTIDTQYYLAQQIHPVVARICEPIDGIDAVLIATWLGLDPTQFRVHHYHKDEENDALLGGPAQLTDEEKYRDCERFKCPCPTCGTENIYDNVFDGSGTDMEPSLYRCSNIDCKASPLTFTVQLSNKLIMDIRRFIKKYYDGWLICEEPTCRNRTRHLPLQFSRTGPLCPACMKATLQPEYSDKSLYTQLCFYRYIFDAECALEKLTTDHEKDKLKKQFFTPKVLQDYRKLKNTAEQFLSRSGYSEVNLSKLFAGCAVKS

[6] = system: Human immunodeficiency virus 1; experiment: Antiviral activity against HIV1 in human MT4 cell assessed as inhibition of virus spread in presence of 10% fetal bovine serum; format: functional; details: Human immunodeficiency virus 1, MT4; read-out: CIC95
Method in brief: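 Spread of HIV-1 infection in MT-4 human T-lymphoid cell culture with 10% fetal bovine serum; CIC95 is the concentration inhibiting spread by ≥95%; mean of at least three independent experiments.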

Cytochrome P450 3A4 = Cytochrome P450 3A4 (Homo sapiens, UniProt P08684); experiment: Inhibition of CYP3A4; format: ADME
Chain of Cytochrome P450 3A4 (P08684 whole entry): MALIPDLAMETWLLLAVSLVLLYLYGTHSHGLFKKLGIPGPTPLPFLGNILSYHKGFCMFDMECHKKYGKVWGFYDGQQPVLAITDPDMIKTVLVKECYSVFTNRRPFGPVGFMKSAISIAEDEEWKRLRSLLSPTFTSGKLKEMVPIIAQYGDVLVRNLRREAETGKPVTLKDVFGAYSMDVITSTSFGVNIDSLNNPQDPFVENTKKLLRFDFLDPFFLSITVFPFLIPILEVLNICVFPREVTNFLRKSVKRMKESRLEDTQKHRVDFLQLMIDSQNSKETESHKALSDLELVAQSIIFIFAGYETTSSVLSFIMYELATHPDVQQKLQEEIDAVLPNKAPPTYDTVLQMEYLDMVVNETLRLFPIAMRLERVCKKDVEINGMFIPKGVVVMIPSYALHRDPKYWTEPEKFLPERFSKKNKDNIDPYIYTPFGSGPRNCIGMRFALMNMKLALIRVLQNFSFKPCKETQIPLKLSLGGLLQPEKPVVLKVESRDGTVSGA

Cytochrome P450 2C19 = Cytochrome P450 2C19 (Homo sapiens, UniProt P33261); experiment: Inhibition of CYP2C19; format: ADME
Chain of Cytochrome P450 2C19 (P33261 whole entry): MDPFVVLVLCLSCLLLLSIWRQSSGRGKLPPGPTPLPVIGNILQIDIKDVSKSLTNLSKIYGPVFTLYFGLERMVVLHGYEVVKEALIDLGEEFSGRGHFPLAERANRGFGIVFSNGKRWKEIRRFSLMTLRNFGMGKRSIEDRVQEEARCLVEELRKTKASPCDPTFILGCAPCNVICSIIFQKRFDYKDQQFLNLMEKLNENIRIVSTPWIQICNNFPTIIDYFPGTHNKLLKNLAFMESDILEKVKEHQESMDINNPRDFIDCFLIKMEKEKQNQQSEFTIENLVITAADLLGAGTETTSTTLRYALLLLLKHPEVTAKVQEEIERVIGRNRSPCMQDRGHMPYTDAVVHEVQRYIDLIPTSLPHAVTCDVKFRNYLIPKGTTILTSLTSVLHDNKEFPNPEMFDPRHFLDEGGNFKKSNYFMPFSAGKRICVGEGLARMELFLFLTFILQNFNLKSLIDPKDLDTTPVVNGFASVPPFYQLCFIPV

[7] = biological target: Voltage-gated inwardly rectifying potassium channel KCNH2 (Homo sapiens, UniProt Q12809); experiment: Inhibition of human ERG
Chain of Voltage-gated inwardly rectifying potassium channel KCNH2 (Q12809 whole entry): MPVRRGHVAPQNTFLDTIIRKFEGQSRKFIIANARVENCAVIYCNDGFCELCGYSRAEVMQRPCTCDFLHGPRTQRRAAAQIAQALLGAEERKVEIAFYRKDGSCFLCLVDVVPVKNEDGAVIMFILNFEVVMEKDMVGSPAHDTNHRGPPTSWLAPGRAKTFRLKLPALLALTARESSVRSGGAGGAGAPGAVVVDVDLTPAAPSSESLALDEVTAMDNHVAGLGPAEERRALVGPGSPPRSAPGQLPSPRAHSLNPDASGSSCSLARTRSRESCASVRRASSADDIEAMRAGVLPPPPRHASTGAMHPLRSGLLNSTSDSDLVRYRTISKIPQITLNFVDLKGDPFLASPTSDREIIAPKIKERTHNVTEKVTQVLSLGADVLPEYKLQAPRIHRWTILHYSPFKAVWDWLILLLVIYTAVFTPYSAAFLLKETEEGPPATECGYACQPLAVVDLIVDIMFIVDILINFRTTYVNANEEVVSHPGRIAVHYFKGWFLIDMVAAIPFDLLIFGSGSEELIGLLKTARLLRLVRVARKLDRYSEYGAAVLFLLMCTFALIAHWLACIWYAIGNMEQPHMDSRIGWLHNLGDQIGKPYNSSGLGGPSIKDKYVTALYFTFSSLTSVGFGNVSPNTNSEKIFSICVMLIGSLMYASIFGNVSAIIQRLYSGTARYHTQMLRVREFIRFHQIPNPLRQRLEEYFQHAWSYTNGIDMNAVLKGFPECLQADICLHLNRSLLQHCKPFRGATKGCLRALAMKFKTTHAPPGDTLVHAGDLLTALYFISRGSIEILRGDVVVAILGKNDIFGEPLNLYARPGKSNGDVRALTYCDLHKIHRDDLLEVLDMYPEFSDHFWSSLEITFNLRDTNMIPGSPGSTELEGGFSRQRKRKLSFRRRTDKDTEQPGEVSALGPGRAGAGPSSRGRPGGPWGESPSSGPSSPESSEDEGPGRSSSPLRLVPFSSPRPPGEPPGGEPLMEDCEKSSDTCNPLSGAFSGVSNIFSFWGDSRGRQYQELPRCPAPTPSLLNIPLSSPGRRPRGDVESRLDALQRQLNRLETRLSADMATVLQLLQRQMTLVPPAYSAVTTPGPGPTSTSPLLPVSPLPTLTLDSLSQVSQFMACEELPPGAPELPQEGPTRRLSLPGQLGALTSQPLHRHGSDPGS

[8] = Oral bioavailability in rhesus monkey at 6.5 mg/kg; format: ADME, organism-based, Macaca mulatta; details: in vivo
Method in brief: (§3)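 Rhesus dosed 1 mg/kg iv in DMSO and 6.5 mg/kg po in 0.5% methylcellulose; plasma clearance and oral bioavailability.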

[9] = Plasma clearance in dog at 1 mg/kg, iv or 2 mg/kg, po; format: ADME, organism-based, Canis lupus familiaris
Method in brief: as §1

[10] = Inhibition of recombinant HIV1 integrase strand transfer activity
[11] = Oral bioavailability in dog at 2 mg/kg; format: ADME, organism-based, Canis lupus familiaris; details: in vivo
Method in brief: as §1

[12] = Inhibition of HIV-RNase-H; set-up: species or system Human immunodeficiency virus
Cytochrome P450 2D6 = Cytochrome P450 2D6 (Homo sapiens, UniProt P10635); experiment: Inhibition of CYP2D6; format: ADME
Chain of Cytochrome P450 2D6 (P10635 whole entry): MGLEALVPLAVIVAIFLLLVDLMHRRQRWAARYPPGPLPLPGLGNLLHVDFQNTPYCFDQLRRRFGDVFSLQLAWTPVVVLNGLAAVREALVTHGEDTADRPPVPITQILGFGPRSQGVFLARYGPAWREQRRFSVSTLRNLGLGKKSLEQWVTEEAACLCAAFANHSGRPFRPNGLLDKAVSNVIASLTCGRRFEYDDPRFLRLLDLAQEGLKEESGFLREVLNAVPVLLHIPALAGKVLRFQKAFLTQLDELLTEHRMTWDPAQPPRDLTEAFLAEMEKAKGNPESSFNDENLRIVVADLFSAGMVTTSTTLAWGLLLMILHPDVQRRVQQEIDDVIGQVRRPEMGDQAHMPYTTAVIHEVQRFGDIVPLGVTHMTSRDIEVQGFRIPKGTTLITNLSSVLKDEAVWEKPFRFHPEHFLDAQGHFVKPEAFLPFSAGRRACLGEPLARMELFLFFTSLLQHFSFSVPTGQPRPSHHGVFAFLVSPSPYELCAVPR

[13] = Protein binding in dog plasma; format: ADME, cell-free, Canis lupus familiaris; details: read-out: PPB (converted)
Method in brief: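 Plasma protein binding measured by ultrafiltration after incubation at 37 °C for 1 h.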

Cytochrome P450 1A2 = biological target: T2, Cytochrome P450 1A2 (Homo sapiens, UniProt P05177); experiment: Inhibition of CYP1A2; format: ADME
T2 sequence (P05177 whole entry): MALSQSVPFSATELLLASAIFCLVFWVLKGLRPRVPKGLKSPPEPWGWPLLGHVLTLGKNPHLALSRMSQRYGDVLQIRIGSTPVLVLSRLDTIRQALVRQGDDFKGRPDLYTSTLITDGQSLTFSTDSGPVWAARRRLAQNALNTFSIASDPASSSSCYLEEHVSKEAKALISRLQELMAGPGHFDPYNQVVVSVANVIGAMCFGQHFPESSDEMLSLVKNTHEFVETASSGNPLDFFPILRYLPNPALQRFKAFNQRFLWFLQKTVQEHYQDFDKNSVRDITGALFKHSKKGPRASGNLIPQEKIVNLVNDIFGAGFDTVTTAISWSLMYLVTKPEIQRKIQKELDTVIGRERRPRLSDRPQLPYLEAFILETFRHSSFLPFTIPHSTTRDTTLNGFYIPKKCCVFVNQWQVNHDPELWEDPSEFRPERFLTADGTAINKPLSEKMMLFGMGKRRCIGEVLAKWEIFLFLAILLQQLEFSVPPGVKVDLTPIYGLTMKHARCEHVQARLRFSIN

[14] = Plasma clearance in rhesus monkey at 1 mg/kg, iv or 6.5 mg/kg, po; format: ADME, organism-based, Macaca mulatta
Method in brief: as §3

Liver = experiment: Metabolic stability in dog liver microsomes in presence of UDPGA; format: ADME, Canis lupus familiaris, Microsome
[15] = Protein binding in rat plasma; format: ADME, cell-free; details: read-out: PPB (converted)
Method in brief: as §2

DNA polymerase beta = DNA polymerase beta (Homo sapiens, UniProt P06746); experiment: Inhibition of human DNA polymerase beta
[16] = system: Human immunodeficiency virus 1; experiment: Antiviral activity against HIV1 in human MT4 cell assessed as inhibition of virus spread in presence of 50% normal human serum; format: functional; details: Human immunodeficiency virus 1, MT4; read-out: CIC95
Method in brief: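 Spread of HIV-1 infection in MT-4 human T-lymphoid cell culture with 50% normal human serum; CIC95 is the concentration inhibiting spread by ≥95%; mean of at least three independent experiments.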

[17] = Inhibition of HCV polymerase; set-up: species or system Hepacivirus hominis
[18] = Inhibition of human DNA polymerase gamma

Compound: CN(C)S(=O)(=O)N(C)[C@@H]1CCCn2c1nc(C(=O)NCc1ccc(F)cc1)c(O)c2=O
- fraction unbound (Homo sapiens): 0.19
- clearance [1]: 1.8 mL/min/kg
- Stability [2]: 84 %/hr
- Stability (Liver microsomes): 81 %/hr
- IC50 (Cytochrome P450 2C9): > 100 µM
- fraction unbound [3]: 0.14
- bioavailability [4]: 63%
- IC50 [5]: > 200 µM
- IC95 [6]: 0.016 µM
- IC50 (Cytochrome P450 3A4): > 100 µM
- IC50 (Cytochrome P450 2C19): > 100 µM
- IC50 [7]: 20 µM
- bioavailability [8]: 9%
- clearance [9]: 3.8 mL/min/kg
- IC50 [10]: 0.007 µM
- bioavailability [11]: 42%
- IC50 [12]: > 25 µM
- IC50 (Cytochrome P450 2D6): > 100 µM
- fraction unbound [13]: 0.11
- IC50 (Cytochrome P450 1A2): > 100 µM
- clearance [14]: 27 mL/min/kg
- Stability (Liver): 46 %/hr
- fraction unbound [15]: 0.01
- IC50 (DNA polymerase beta): > 200 µM
- IC95 [16]: 0.044 µM
- IC50 [17]: > 50 µM
- IC50 [18]: > 200 µM
